This passage reports MIC and inhibition results from ChEMBL document CHEMBL1144047, “Design and synthesis of diketopiperazine and acyclic analogs related to the caprazamycins and liposidomycins as potential antibacterial agents” (2008).

The structures appear in SMILES notation. ≈ marks a conversion by molar mass, not a printed value.

What all share (type): functional
Assay [1] has as its system Staphylococcus aureus. As to the kind of experiment: Antibacterial activity against Staphylococcus aureus Smith after 18 hrs by serial agar dilution method. The gist of the method: (§1)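 MIC determined by serial agar dilution on plain Mueller–Hinton agar; read after 18 h incubation at 37 °C.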
Background: In agar dilution the substance is mixed into plates at graded concentrations.

The subject of assay [2] is Staphylococcus aureus. In words: Antibacterial activity against MDR-Staphylococcus aureus MS9610 after 18 hrs by serial agar dilution method. The gist of the method: (§2)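 MIC by serial agar dilution on Mueller–Hinton agar (no supplement for staphylococci); plates read after 18 h incubation at 37 °C.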
Assay [3] deals with Micrococcus luteus. In words: Antibacterial activity against Micrococcus luteus FDA16 after 18 hrs by serial agar dilution method. Summed up:
as §1

Assay [4] concerns Micrococcus luteus. As to the kind of experiment: Antibacterial activity against Micrococcus luteus PCI1001 after 18 hrs by serial agar dilution method. Particulars: PCI1001, 18 h. The gist of the method:
as §1

A further assay has as its system Bacillus subtilis. In words: Antibacterial activity against Bacillus subtilis NRRLB-558 after 18 hrs by serial agar dilution method. The gist of the method:
as §1

Another assay deals with Corynebacterium bovis. In words: Antibacterial activity against Corynebacterium bovis 1810 after 18 hrs by serial agar dilution method. The gist of the method:
as §1

Assay [5] deals with Mycolicibacterium smegmatis. As to the kind of experiment: Antibacterial activity against Mycobacterium smegmatis ATCC607 after 42 hrs by serial agar dilution method. The gist of the method:
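Serial agar dilution MIC using Mueller–Hinton agar containing 5% glycerol; growth read after 42 h at 37 °C.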

Another assay has as its system Enterococcus faecalis. In words: Antibacterial activity against Enterococcus faecalis NCTC-12201 after 18 hrs by serial agar dilution method. The gist of the method: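 MIC by serial agar dilution on Mueller–Hinton agar supplemented with 5% sheep blood; plates incubated 18 hours at 37 °C under 5% CO₂ before reading.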
Assay [6] deals with Mycobacterium tuberculosis. As to the kind of experiment: Antibacterial activity against Mycobacterium tuberculosis H37Rv at 6.25 ug/ml by microplate Alamar blue assay. Summed up: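 M. tuberculosis H37Rv (ATCC 27294) grown in BACTEC 12B medium; microplate Alamar blue assay; growth inhibition rate recorded at 6.25 µg/mL.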
(Alamar Blue is a resazurin reagent that responds to reducing activity.)

Assay [7] concerns Staphylococcus aureus. As to the kind of experiment: Antibacterial activity against methicillin-resistant Staphylococcus aureus 5 after 18 hrs by serial agar dilution method. Summed up:
as §2

With `NC[C@H]1O[C@@H](O[C@H]([C@H]2O[C@@H](n3ccc(=O)[nH]c3=O)[C@H](O)[C@@H]2O)[C@H](N)C(=O)N[C@@H](COC(=O)c2ccc(-c3ccccc3)cc2)C(=O)O)[C@H](O)[C@@H]1O`, the MIC (as a rule, the lowest concentration found to suppress growth) against Staphylococcus aureus [1] was over 100 µg/mL; in the assay with Staphylococcus aureus [2] it was over 100 µg/mL; against Micrococcus luteus [3], over 100 µg/mL; against Micrococcus luteus [4], 50 µg/mL (≈ 69.9 µM); in the assay with Bacillus subtilis, over 100 µg/mL; in the assay on Corynebacterium bovis it was 100 µg/mL (≈ 140 µM). Moreover, the minimum inhibitory concentration (MIC) in assay [5] is 100 µg/mL (≈ 140 µM); against Enterococcus faecalis, over 100 µg/mL. Also, in assay [6], the inhibition (usually the relative decrease from the control value, in per cent) at 6.25 µg/mL stood at 52%.
Turning to `NC[C@H]1O[C@@H](O[C@H]([C@H]2O[C@@H](n3ccc(=O)[nH]c3=O)[C@H](O)[C@@H]2O)[C@H](N)C(=O)N[C@@H](CO)C(=O)O)[C@H](O)[C@@H]1O`, the MIC in the assay with Staphylococcus aureus [1], against Staphylococcus aureus [2], with Micrococcus luteus [3], against Micrococcus luteus [4], in the assay with Bacillus subtilis and with Corynebacterium bovis was over 100 µg/mL each time. For the same compound, the MIC in [5] was 100 µg/mL (≈ 187 µM); against Enterococcus faecalis, over 100 µg/mL.
With `NC[C@H]1O[C@@H](O[C@H]([C@H]2O[C@@H](n3ccc(=O)[nH]c3=O)[C@H](O)[C@@H]2O)[C@H](N)C(=O)N[C@H](COC(=O)c2ccc(-c3ccccc3)cc2)C(=O)O)[C@H](O)[C@@H]1O`, the MIC with Staphylococcus aureus [1], with Staphylococcus aureus [2], against Micrococcus luteus [3], in the assay on Micrococcus luteus [4], against Bacillus subtilis and in the assay on Corynebacterium bovis was over 100 µg/mL in each case. Further, the MIC in assay [5] is 100 µg/mL (≈ 140 µM); with Enterococcus faecalis it was over 100 µg/mL. The inhibition at 6.25 µg/mL in [6] turned out to be 27%.
Regarding `NC[C@H]1O[C@@H](O[C@H]([C@H]2O[C@@H](n3ccc(=O)[nH]c3=O)[C@H](O)[C@@H]2O)[C@@H]2NC(=O)[C@H](COC(=O)c3ccc(-c4ccccc4)cc3)NC2=O)[C@H](O)[C@@H]1O`, the MIC is over 100 µg/mL against Staphylococcus aureus [1]; over 100 µg/mL in the assay on Staphylococcus aureus [2]; over 100 µg/mL in the assay with Micrococcus luteus [3]; 100 µg/mL (≈ 143 µM) against Micrococcus luteus [4]; over 100 µg/mL against Bacillus subtilis; over 100 µg/mL with Corynebacterium bovis. The results for the MIC (in assay [5]; in the assay with Enterococcus faecalis) were 100 µg/mL (≈ 143 µM) and over 100 µg/mL, respectively. Also, in assay [6], the inhibition at 6.25 µg/mL is 48%.
For `CCCCCCCCCCCCCCCC(=O)OC[C@@H]1NC(=O)[C@H]([C@H](O[C@@H]2O[C@H](CN)[C@@H](O)[C@H]2O)[C@H]2O[C@@H](n3ccc(=O)[nH]c3=O)[C@H](O)[C@@H]2O)NC1=O`, the MIC in the assay with Staphylococcus aureus [1] came to 25 µg/mL (≈ 33.1 µM); against Staphylococcus aureus [2] it was 100 µg/mL (≈ 132 µM); in the assay on Staphylococcus aureus [7], 100 µg/mL (≈ 132 µM); with Micrococcus luteus [3] it was 25 µg/mL (≈ 33.1 µM); against Micrococcus luteus [4], 50 µg/mL (≈ 66.1 µM); against Bacillus subtilis it was 25 µg/mL (≈ 33.1 µM). Moreover, the MIC was found to be 50 µg/mL (≈ 66.1 µM) in the assay on Corynebacterium bovis, 100 µg/mL (≈ 132 µM) in assay [5] and 100 µg/mL (≈ 132 µM) in the assay with Enterococcus faecalis. For the same compound, the inhibition at 6.25 µg/mL in [6] was 35%.
In the case of `NC[C@H]1O[C@@H](O[C@H]([C@H]2O[C@@H](n3ccc(=O)[nH]c3=O)[C@H](O)[C@@H]2O)[C@@H]2NC(=O)[C@@H](COC(=O)c3ccc(-c4ccccc4)cc3)NC2=O)[C@H](O)[C@@H]1O`, the MIC in the assay with Staphylococcus aureus [1], with Staphylococcus aureus [2], against Micrococcus luteus [3], in the assay on Micrococcus luteus [4], against Bacillus subtilis and against Corynebacterium bovis was over 100 µg/mL each time. In addition, the MIC (in [5]; in the assay with Enterococcus faecalis) was over 100 µg/mL in each case. Also, testing at 6.25 µg/mL in assay [6] gave an inhibition of 29%.
For the compound `CCCCCCCCCCCCCCCC(=O)OC[C@H](NC(=O)[C@@H](N)[C@H](O[C@@H]1O[C@H](CN)[C@@H](O)[C@H]1O)[C@H]1O[C@@H](n2ccc(=O)[nH]c2=O)[C@H](O)[C@@H]1O)C(=O)O`, the MIC came out at 25 µg/mL (≈ 32.3 µM) against Staphylococcus aureus [1]; 50 µg/mL (≈ 64.6 µM) with Staphylococcus aureus [2]; 50 µg/mL (≈ 64.6 µM) in the assay with Staphylococcus aureus [7]; 50 µg/mL (≈ 64.6 µM) against Micrococcus luteus [3]; 25 µg/mL (≈ 32.3 µM) against Micrococcus luteus [4]; 25 µg/mL (≈ 32.3 µM) with Bacillus subtilis. The MIC in the assay with Corynebacterium bovis amounted to 12.5 µg/mL (≈ 16.2 µM); in assay [5], 100 µg/mL (≈ 129 µM); against Enterococcus faecalis, 50 µg/mL (≈ 64.6 µM). Also, at 6.25 µg/mL the inhibition in assay [6] was 51%.
On to `CCCCCCCCCCCCCCCC(=O)OC[C@@H](NC(=O)[C@@H](N)[C@H](O[C@@H]1O[C@H](CN)[C@@H](O)[C@H]1O)[C@H]1O[C@@H](n2ccc(=O)[nH]c2=O)[C@H](O)[C@@H]1O)C(=O)O`, for which the minimal inhibitory concentration (MIC) against Staphylococcus aureus [1] came to 25 µg/mL (≈ 32.3 µM); in the assay with Staphylococcus aureus [2] it was 50 µg/mL (≈ 64.6 µM); in the assay with Staphylococcus aureus [7], 50 µg/mL (≈ 64.6 µM); in the assay with Micrococcus luteus [3] it was 50 µg/mL (≈ 64.6 µM); against Micrococcus luteus [4], 12.5 µg/mL (≈ 16.2 µM); in the assay on Bacillus subtilis, 25 µg/mL (≈ 32.3 µM). The MIC in the assay on Corynebacterium bovis amounted to 12.5 µg/mL (≈ 16.2 µM); in assay [5], 50 µg/mL (≈ 64.6 µM); with Enterococcus faecalis it was 50 µg/mL (≈ 64.6 µM). The same compound had an inhibition at 6.25 µg/mL in assay [6] of 59%.
